Assay results as given in ChEMBL document CHEMBL3861998, “Development of 6-arylcoumarins as nonsteroidal progesterone antagonists. Structure-activity relationships and fluorescence properties” (Bioorg Med Chem, 2016).
pIC50: −log10 of the molar value.

Assays:
[1] = target: T1, Progesterone receptor (Homo sapiens, UniProt P06401); test: Antagonist activity at PR in human T47D cells assessed as inhibition of progesterone-induced alkaline phosphatase expression after 24 hrs by alkaline phopshatase assay; format: cell-based
T1 sequence (P06401 whole entry): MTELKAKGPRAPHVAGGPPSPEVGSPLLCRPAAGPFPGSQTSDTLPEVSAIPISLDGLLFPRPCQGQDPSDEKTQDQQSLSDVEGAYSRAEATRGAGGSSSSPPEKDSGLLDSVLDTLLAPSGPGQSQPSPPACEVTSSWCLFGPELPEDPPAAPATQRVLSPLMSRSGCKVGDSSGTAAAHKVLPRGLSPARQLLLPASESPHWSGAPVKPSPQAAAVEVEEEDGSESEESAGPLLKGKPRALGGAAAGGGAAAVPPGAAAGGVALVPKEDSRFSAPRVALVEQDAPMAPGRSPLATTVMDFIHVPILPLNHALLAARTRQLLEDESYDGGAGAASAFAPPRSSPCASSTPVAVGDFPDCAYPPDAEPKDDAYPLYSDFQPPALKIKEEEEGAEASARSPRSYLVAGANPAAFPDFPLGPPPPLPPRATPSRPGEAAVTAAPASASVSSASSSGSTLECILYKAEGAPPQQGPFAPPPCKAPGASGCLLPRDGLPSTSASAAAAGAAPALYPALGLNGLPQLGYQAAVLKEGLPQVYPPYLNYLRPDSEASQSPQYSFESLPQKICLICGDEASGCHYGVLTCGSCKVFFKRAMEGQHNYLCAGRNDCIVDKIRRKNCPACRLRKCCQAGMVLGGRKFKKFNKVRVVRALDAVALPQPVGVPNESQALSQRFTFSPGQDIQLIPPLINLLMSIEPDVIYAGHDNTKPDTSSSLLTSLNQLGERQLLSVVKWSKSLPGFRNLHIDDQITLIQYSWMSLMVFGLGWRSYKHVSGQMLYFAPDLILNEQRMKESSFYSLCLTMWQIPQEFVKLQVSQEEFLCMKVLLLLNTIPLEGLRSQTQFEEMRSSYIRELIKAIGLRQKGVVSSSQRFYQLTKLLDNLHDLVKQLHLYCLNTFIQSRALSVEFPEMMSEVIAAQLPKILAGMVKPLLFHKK
Outline: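 T-47D cells seeded at 10^4 cells/well and incubated overnight at 37°C, 5% CO₂. Fresh medium with compound added for 24 h. Cells fixed in 1.8% formalin in PBS and washed. Substrate was 1 mg/mL p-nitrophenyl phosphate in diethanolamine buffer, pH 9.0, 2 mM MgCl₂, for 2 h at room temperature in the dark. Stopped with 1 M NaOH; absorbance read at 405 nm.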

[2] = target: T1, Progesterone receptor; test: Displacement of [1,2,6,7-3H]progesterone from recombinant human GST-tagged PR-LBD (675 to 933 residues) expressed in baculovirus-infected insect cells measured after 24 hrs by liquid scintillation counting method
Outline: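 Incubated with 4 nM [³H]progesterone and compound (final DMSO 3%) for 24 h at 4°C in the dark. Nonspecific binding set with 200-fold excess unlabeled progesterone. Free ligand removed with dextran/γ-globulin-coated charcoal, 5 min at 4°C, then centrifuged; supernatant counted by liquid scintillation. Duplicates.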

[3] = target: T2, Androgen receptor (Mus musculus, UniProt P19091); test: Antagonist activity at AR in mouse SC3 cells assessed as inhibition of dihydrotestosterone-induced cell growth 10^-5 to 10^-7 M measured after 3 days by CCK8 assay; format: cell-based; conditions: sc-3, 72 h
T2 sequence (P19091 whole entry): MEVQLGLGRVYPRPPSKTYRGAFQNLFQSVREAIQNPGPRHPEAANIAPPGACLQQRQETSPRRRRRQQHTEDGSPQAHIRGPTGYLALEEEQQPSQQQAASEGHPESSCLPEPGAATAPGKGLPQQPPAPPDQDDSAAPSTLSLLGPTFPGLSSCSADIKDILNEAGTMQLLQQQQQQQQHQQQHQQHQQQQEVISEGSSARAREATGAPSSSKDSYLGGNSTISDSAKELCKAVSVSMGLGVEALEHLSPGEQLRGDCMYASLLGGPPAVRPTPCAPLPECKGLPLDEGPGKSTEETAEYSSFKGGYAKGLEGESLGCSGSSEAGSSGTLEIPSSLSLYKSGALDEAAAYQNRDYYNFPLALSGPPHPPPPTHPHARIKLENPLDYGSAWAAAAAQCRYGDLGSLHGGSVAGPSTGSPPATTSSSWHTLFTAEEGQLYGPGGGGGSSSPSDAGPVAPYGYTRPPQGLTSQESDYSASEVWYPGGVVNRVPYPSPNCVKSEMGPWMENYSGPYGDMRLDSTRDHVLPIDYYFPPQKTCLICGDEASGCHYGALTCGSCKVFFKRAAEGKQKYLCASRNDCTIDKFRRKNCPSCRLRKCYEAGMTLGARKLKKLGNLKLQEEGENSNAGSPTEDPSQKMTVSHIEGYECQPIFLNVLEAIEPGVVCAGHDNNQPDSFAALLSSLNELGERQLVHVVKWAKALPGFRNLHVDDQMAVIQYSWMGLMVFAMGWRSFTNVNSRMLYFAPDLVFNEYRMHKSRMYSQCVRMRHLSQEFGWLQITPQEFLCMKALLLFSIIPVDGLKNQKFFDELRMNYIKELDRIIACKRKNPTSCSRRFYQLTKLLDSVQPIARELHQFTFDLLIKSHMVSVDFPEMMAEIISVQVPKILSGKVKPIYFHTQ
Outline: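 SC-3 cells maintained in MEMα with 2% FBS and 1 nM DHT, 37°C, 5% CO2. Seeded at 20,000 cells/mL in MEMα with 2% charcoal-stripped FBS and held 24 h. Serial dilutions of compound (DMSO control) added with 1 nM DHT, then 3 days at 37°C. WST-8 (CCK-8) added for 2 h, absorbance read at 450 nm. Triplicate or more.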

[4] = species: Mus musculus; test: Cytotoxicity against mouse SC3 cells assessed as effect on cell growth at 10^-5 to 10^-7 M after 3 days by CCK8 assay; format: toxicity; conditions: sc-3, 72 h
Outline: (§1)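 SC-3 cells kept in MEMα with 2% FBS and 1 nM DHT at 37°C, 5% CO₂. Trypsinized, diluted to 20,000 cells/mL in MEMα with 2% charcoal-stripped FBS, seeded and held 24 h. Serial dilutions of compound or DMSO control added with 1 nM DHT. Incubated 3 days at 37°C. Cell number read by WST-8 (CCK-8), 2 h, absorbance at 450 nm. Triplicate or more.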

[5] = target: T3, Glucocorticoid receptor (Homo sapiens, UniProt P04150); test: Displacement of [3H]dexamethasone from human GR measured after 18 hrs by scintillation counting method
T3 sequence (P04150 whole entry): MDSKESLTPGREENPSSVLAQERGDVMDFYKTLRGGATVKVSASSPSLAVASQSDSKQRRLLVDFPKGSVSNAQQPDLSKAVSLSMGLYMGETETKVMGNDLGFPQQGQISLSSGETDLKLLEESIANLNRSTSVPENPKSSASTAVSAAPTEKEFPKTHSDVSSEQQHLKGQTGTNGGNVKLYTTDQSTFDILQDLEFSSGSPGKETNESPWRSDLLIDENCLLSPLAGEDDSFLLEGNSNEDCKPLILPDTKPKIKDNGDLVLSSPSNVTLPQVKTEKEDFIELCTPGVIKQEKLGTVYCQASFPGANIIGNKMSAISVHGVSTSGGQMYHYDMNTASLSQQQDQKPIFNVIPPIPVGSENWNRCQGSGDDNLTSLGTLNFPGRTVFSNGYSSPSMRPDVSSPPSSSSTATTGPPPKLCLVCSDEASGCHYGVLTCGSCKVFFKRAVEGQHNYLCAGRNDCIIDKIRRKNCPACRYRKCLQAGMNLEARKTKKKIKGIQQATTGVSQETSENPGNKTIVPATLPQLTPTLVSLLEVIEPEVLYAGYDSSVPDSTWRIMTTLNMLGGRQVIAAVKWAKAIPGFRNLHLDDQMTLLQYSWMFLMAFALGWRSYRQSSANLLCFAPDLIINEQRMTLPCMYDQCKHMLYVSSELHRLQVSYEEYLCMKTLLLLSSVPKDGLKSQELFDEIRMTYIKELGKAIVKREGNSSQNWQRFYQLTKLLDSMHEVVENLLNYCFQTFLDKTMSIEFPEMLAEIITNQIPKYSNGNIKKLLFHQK
Outline: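 hGR at 1.25 nM final in 50 mM KH₂PO₄ pH 7.4 with 10 mM sodium molybdate and 1 mM DTT. Incubated with 10^-9 M [³H]dexamethasone and compounds at 10^-7 to 10^-5 M, 0.4% DMSO, for 18 h. Nonspecific binding set with 10^-5 M triamcinolone acetonide. Bound ligand collected by vacuum filtration on glass-fiber filters and counted. Duplicates.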

[6] = target: T2, Androgen receptor; test: Antagonist activity at AR in mouse SC3 cells assessed as inhibition of dihydrotestosterone-induced cell growth at 10^-5 M measured after 3 days by CCK8 assay; format: cell-based; conditions: sc-3, 72 h, 10 µM; outline: as §1

Row | Structure (SMILES) | pIC50 [1] | further results
1 | N#Cc1ccc(-c2ccc3oc(=O)ccc3c2)n1Cc1ccccc1 | 7.25 | pIC50 [2]: 6.10
2 | COc1cc2oc(=O)cc(C)c2cc1-c1ccc(C#N)n1C | 7.62 | pIC50 [2]: 6.00; inhibition (INH) [3]: Active; Activity [4]: Non-Toxic
3 | N#Cc1ccc(-c2ccc3oc(=O)ccc3c2)n1Cc1ccc([N+](=O)[O-])cc1 | 6.35 | –
4 | CCN(CC)c1cc2oc(=O)ccc2cc1-c1ccc(C#N)n1CC#N | 6.07 | –
5 | CCN(CC)c1cc2oc(=O)ccc2cc1-c1ccc(C#N)n1C | 6.62 | pIC50 [5]: 5.00; pIC50 [2]: 5.87; Activity [4]: Non-Toxic; inhibition (INH) [6]: Active
6 | N#Cc1ccc(-c2ccc3oc(=O)ccc3c2)n1CC1CCCCC1 | 7.51 | –
7 | N#Cc1ccc(-c2ccc3oc(=O)ccc3c2)s1 | 6.85 | –
8 | COc1cc2oc(=O)cc(C)c2cc1-c1ccc(C#N)n1Cc1ccccc1 | 6.64 | –
9 | N#Cc1ccc(-c2ccc3oc(=O)ccc3c2)n1Cc1c(F)c(F)c(F)c(F)c1F | 6.72 | –
10 | CCn1c(C#N)ccc1-c1ccc2oc(=O)ccc2c1 | 6.66 | –
11 | CCn1c(C#N)ccc1-c1cc2c(C)cc(=O)oc2cc1OC | 7.42 | –
12 | N#Cc1ccc(-c2ccc3oc(=O)ccc3c2)n1Cc1cc(F)cc(F)c1 | 6.80 | –
13 | N#Cc1ccc(-c2ccc3oc(=O)ccc3c2)n1Cc1ccc2ccccc2c1 | 6.54 | –
14 | N#Cc1ccc(-c2ccc3oc(=O)ccc3c2)[nH]1 | 6.85 | –
15 | COc1cc2oc(=O)cc(C)c2cc1-c1ccc(C#N)n1CC1CCCCC1 | 6.26 | –
16 | Cc1cc(=O)oc2cc(O)c(-c3ccc(C#N)n3C)cc12 | 6.52 | pIC50 [2]: 4.80

Row | Structure (SMILES) | pIC50 [1] | further results
17 | N#CCn1c(C#N)ccc1-c1ccc2oc(=O)ccc2c1 | 4.80 | –
18 | CCCCCCn1c(C#N)ccc1-c1ccc2oc(=O)ccc2c1 | 7.47 | pIC50 [2]: 6.80
19 | COc1cc2oc(=O)cc(C)c2cc1-c1ccc(C#N)n1Cc1ccc(F)cc1 | 6.24 | –
20 | O=c1ccc2cc(-c3sccc3Cl)ccc2o1 | 6.64 | –
21 | COc1cc2oc(=O)cc(C)c2cc1-c1ccc(C#N)[nH]1 | 6.59 | –
22 | CCN(CC)c1cc2oc(=O)ccc2cc1-c1ccc(C#N)[nH]1 | 6.92 | –
23 | CCCCCCn1c(C#N)ccc1-c1cc2c(C)cc(=O)oc2cc1OC | 6.74 | –
24 | CCN(CC)c1cc2oc(=O)ccc2cc1-c1ccc(C#N)n1Cc1ccccc1 | 6.24 | –
25 | N#Cc1ccc(-c2ccc3oc(=O)ccc3c2)n1Cc1ccc(F)cc1 | 6.68 | –
26 | CCN(CC)c1cc2oc(=O)ccc2cc1-c1ccc(C#N)n1CC | 6.60 | –
27 | COc1cc2oc(=O)cc(C)c2cc1-c1ccc(C#N)n1Cc1ccc(C#N)cc1 | 6.32 | –
28 | N#Cc1ccc(Cn2c(C#N)ccc2-c2ccc3oc(=O)ccc3c2)cc1 | 6.54 | –
29 | CC(=O)c1ccc(-c2ccc3oc(=O)ccc3c2)s1 | 6.62 | –
30 | CC(C)(O)C(=O)Nc1ccc([N+](=O)[O-])c(C(F)(F)F)c1 [HYDROXYFLUTAMIDE] | – | inhibition (INH) [3]: Active
31 | Cc1ccsc1-c1ccc2oc(=O)ccc2c1 | 6.82 | –
32 | Cc1ccc(-c2ccc3oc(=O)ccc3c2)s1 | 6.36 | –
